The subject of data set [1] is Mythimna separata. The data set is described as follows: Insecticidal activity against Mythimna separata assessed as larval mortality at 10 mg/l by leaf-dip method. Type of data set: functional.
For data set [2], the system named is Mythimna separata. Briefly: Insecticidal activity against Mythimna separata assessed as larval mortality at 600 mg/l by leaf-dip method. Type of data set: functional.
Data set [3] relates to Candida albicans. Briefly: Antifungal activity against Candida albicans isolate 17 grown in YNB medium incubated for 24 hrs by microdilution method. The format is functional. Particulars: isolate 17, 24 h. In outline:
(§1)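 C. albicans standard strain SC5314 and clinical isolates g5 and 17# tested by broth microdilution in YNB or RPMI 1640 medium. Plates incubated at 35 °C for up to 72 h, with visual readings taken at 24 h. MIC taken as the lowest concentration preventing visible growth.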

The test system of data set [4] is Sclerotinia sclerotiorum. Briefly: Antifungal activity against Sclerotinia sclerotiorum assessed as reduction in growth at 50 mg/l by mycelium growth rate method relative to control. Type of data set: functional. In outline:
(§2)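 Mycelium growth rate method against S. sclerotiorum, P. capsici, P. piricola, R. cerealis, W. anthracnose and R. bakanae. Each compound tested at 50 mg/L, with chlorothalonil and PTB as controls. Relative inhibitory ratio (%) calculated from mycelial growth.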

The test system of data set [5] is Candida albicans. Briefly: Antifungal activity against Candida albicans isolate g5 grown in RPMI 1640 medium incubated for 24 hrs by microdilution method. Type of data set: functional. As to conditions: isolate g5, 24 h. A digest of the protocol:
as §1

Data set [6] deals with Candida albicans. Briefly: Antifungal activity against Candida albicans SC5314 grown in YNB medium incubated for 24 hrs by microdilution method. Type of data set: functional. Particulars: SC5314, 24 h. A digest of the protocol: as §1
A short description of data set [7]: Cytotoxicity against HEK293T cells assessed as reduction in cell growth incubated for 48 hrs by MTT assay. Type of data set: cell-based, HEK-293T. Particulars: human. A digest of the protocol:
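293T cells in logarithmic phase seeded at 12000 cells/well overnight, then exposed to a range of compound concentrations for 48 h. MTT added for a further 4 h, formazan dissolved in DMSO, and OD570 read. CC50 is the concentration reducing viability by 50%.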

For data set [8], the system named is Ceratobasidium cereale. Briefly: Antifungal activity against Rhizoctonia cerealis assessed as reduction in growth at 50 mg/l by mycelium growth rate method relative to control. Type of data set: functional. A digest of the protocol: as §2
The test system of data set [9] is Phytophthora capsici. The data set is described as follows: Antifungal activity against Phytophthora capsici assessed as reduction in growth at 50 mg/l by mycelium growth rate method relative to control. Type of data set: functional. A digest of the protocol: as §2
Data set [10] has as its system Severe acute respiratory syndrome-related coronavirus. The data set is described as follows: Inhibition of SARS coronavirus M protease using AVLQSGFRKK as substrate at 20 uM by FRET assay relative to control. In outline: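 Purified SARS-CoV Mpro assayed by FRET. Protein, compound and substrate were preheated at 37 °C and oscillated. Fluorescence (ex 320/em 405 nm) was read every 5 s for 200 reads.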

The subject of data set [11] is Arabidopsis thaliana. The data set is described as follows: Inhibition of Arabidopsis thaliana AHAS catalytic subunit using pyruvate as substrate at 10 uM measured after 30 mins by colorimetric method relative to control. In outline:
(§3)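 Colorimetric assay in 50 mM potassium phosphate pH 7.0 with 50 mM pyruvate, 1 mM thiamine diphosphate, 10 mM MgCl2 and 10 μM FAD. Incubated 30 min at 37 °C for plant AHAS and 30 °C for fungal AHAS. Acetolactate formed was then quantified.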

For data set [12], the system named is Botryosphaeria berengeriana. The data set is described as follows: Antifungal activity against Physalospora pyricola assessed as reduction in growth at 50 mg/l by mycelium growth rate method relative to control. Type of data set: functional. In outline:
as §2

The test system of data set [13] is SARS coronavirus M protease. The data set is described as follows: Selectivity index, ratio of CC50 for HEK293T cells to IC50 for SARS coronavirus M protease. Type of data set: toxicity. As to conditions: human, read-out: Ratio CC50/IC50. In outline:
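Medium discarded, DMSO added, OD570 read; CC50 is the concentration cutting viability by 50%. IC50 from the 37 °C Mpro FRET assay (ex 320/em 405 nm) via V0/V = 1+[I]/IC50.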

Data set [14] deals with Tobacco mosaic virus. Briefly: Antiviral activity against Tobacco mosaic virus inoculated in Nicotiana tabacum leaves assessed as passivation by measuring local lesion numbers at 100 mg/l pre-incubated with virus for 30 mins followed by inoculation and measured up to 4 days. Type of data set: functional. A digest of the protocol: (§4)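 Passivation assay: TMV mixed with an equal volume of compound solution for 30 min, then rubbed onto the left half of N. tabacum L. leaves. The right half received virus mixed with solvent as control. Local lesions counted 3–4 days after inoculation. Compounds tested at 500 or 100 mg/L.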

Data set [15] relates to Brassica rapa subsp. oleifera. Briefly: Herbicidal activity against Brassica campestris L assessed as inhibition of rape root growth at 10 mg/l root growth incubated for 48 hrs relative to control. The format is functional. In outline: (§5)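 Rape seeds soaked in distilled water for 4 h, then placed on filter paper wetted with inhibitor solution, 15 seeds per 6-cm dish. Germinated in the dark at 28 °C for 48 h. Mean length of 10 roots per plate measured.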

The test system of data set [16] is Fusarium fujikuroi. The data set is described as follows: Antifungal activity against Gibberella fujikuroi assessed as reduction in growth at 50 mg/l by mycelium growth rate method relative to control. The format is functional. In outline: as §2
For data set [17], the system named is Tobacco mosaic virus. Briefly: Antiviral activity against Tobacco mosaic virus inoculated in Nicotiana tabacum leaves assessed as passivation by measuring local lesion numbers at 500 mg/l pre-incubated with virus for 30 mins followed by inoculation and measured up to 4 days. The format is functional. In outline: as §4
In data set [18] the test system is Arabidopsis thaliana. The data set is described as follows: Inhibition of Arabidopsis thaliana AHAS catalytic subunit using pyruvate as substrate at 100 uM measured after 30 mins by colorimetric method relative to control. A digest of the protocol:
as §3

Data set [19] relates to Candida albicans. The data set is described as follows: Antifungal activity against Candida albicans SC5314 grown in RPMI 1640 medium incubated for 24 hrs by microdilution method. The format is functional. As to conditions: SC5314, 24 h. A digest of the protocol: as §1
The test system of data set [20] is Candida albicans. The data set is described as follows: Inhibition of Candida albicans AHAS catalytic subunit at 100 uM using pyruvate as substrate measured after 30 mins by colorimetric method relative to control. In outline: as §3
Data set [21] relates to Candida albicans. Briefly: Inhibition of Candida albicans AHAS catalytic subunit at 10 uM using pyruvate as substrate measured after 30 mins by colorimetric method relative to control. A digest of the protocol: as §3
For data set [22], the system named is Candida albicans. The data set is described as follows: Antifungal activity against Candida albicans isolate 17 grown in RPMI 1640 medium incubated for 24 hrs by microdilution method. Type of data set: functional. Particulars: isolate 17, 24 h. A digest of the protocol: as §1
For data set [23], the system named is Brassica rapa subsp. oleifera. Briefly: Herbicidal activity against Brassica campestris L assessed as inhibition of rape root growth at 100 mg/l root growth incubated for 48 hrs relative to control. Type of data set: functional. A digest of the protocol:
as §5

For data set [24], the system named is Candida albicans. The data set is described as follows: Antifungal activity against Candida albicans isolate g5 grown in YNB medium incubated for 24 hrs by microdilution method. Type of data set: functional. As to conditions: isolate g5, 24 h. In outline: as §1
Data set [25] can be described thus: Inhibition of SARS coronavirus M protease using AVLQSGFRKK as substrate by FRET assay. Also noted: species or system Severe acute respiratory syndrome-related coronavirus. In outline:
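Purified SARS-CoV Mpro assayed by FRET. Protein, compound and substrate were preheated at 37 °C and oscillated. Fluorescence (ex 320/em 405 nm) was read every 5 s for 200 reads. IC50 from V0/V = 1+[I]/IC50.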

In data set [26] the test system is Colletotrichum. Briefly: Antifungal activity against Colletotrichum (W. anthracnose) assessed as reduction in growth at 50 mg/l by mycelium growth rate method relative to control. Type of data set: functional. In outline:
as §2

Converted amounts (≈) assume the structure as drawn. The source made the active and inactive calls. The calls are words filed in the database; no cut-off is given here.

On to `CNC(=O)c1cc(Cl)cc(C)c1NC(=O)c1cc(Br)nn1-c1ncccc1Cl` [CHLORANTRANILIPROLE], for which the mortality at 10 µg/mL in [1] amounted to 100%.
Regarding `COc1nc(OC)nc(Sc2ccc(F)cc2C#N)n1`, the mortality at 600 µg/mL in data set [2] was 20%. The MIC in data set [3] was found to be 25 µg/mL (≈ 85.5 µM); in data set [5], 100 µg/mL (≈ 342 µM); in data set [6] it was 50 µg/mL (≈ 171 µM); in data set [19], 100 µg/mL (≈ 342 µM); in data set [22], 100 µg/mL (≈ 342 µM); in data set [24], 50 µg/mL (≈ 171 µM). The inhibition at 50 µg/mL in data set [4] is 33.3%; in data set [8], 57.1%; in [9], 25%; in [12], 75%; in data set [16], 33.3%; in data set [26], 40.5%. The CC50 at 48 h in data set [7] was > 200 µM. The inhibition in data set [10] was 100%; in [11] it was 59.2%; in data set [18] it was 71.2%; in data set [20] it was 85.1%; in data set [21], 36.4%. Moreover, the selectivity ratio in data set [13] came to 44.5. Besides, the inhibition entry in data set [14] is “inactive”. Further, the “inhibition (INH)” value was found to be 4.6% in [15] and 60.3% in [23]. In [17], the inhibition at 500 µg/mL came to 26.4%. In data set [25], this compound yielded an IC50 of 4.47 µM.
Take `COc1nc(OC)nc(Sc2cccc(I)c2C#N)n1`: the mortality at 600 µg/mL in data set [2] came to 45%. The MIC in data set [3], in [5], in data set [6], in data set [19], in data set [22] and in data set [24] was > 100 µg/mL in each case. The inhibition at 50 µg/mL in data set [4] turned out to be 11.1%; in data set [8], 52.4%; in [9], 8.3%; in [12], 29.7%; in data set [16] it was 30.3%; in data set [26] it was 33.3%. For the same compound, the CC50 at 48 h in data set [7] worked out at 30.5 µM. Besides, the inhibition in data set [10] was 100%; in [11], 51.6%; in [18], 66.7%; in data set [20], 69.3%; in data set [21], 45.4%. Moreover, in [14], the inhibition result was “inactive”. Moreover, the “inhibition (INH)” value in data set [15] is 0%; in data set [23], 51.6%. Further, in data set [17], the inhibition at 500 µg/mL came out at 22.8%. In [25], this compound showed an IC50 of 3.3 µM.

(Values after ChEMBL document CHEMBL4390648, “Chemical synthesis, crystal structure, versatile evaluation of their biological activities and molecular simulations of novel pyrithiobac derivatives” (Eur J Med Chem, 2019).)
